From PubChem BioAssay AID588767 (The Scripps Research Institute Molecular Screening Center, 2011) come the findings set out here.

The target of the experiment is Platelet-activating factor acetylhydrolase 2, cytoplasmic (Mus musculus) (UniProt Q8VDG7). As to the kind of experiment: off-target mouse PAFAH2 activity blockade – cell lysate, gel-based competitive ABPP, fluorescence, selectivity assay for pPAFAH inhibitor project, late-stage follow-up (AID 588767). As to conditions: BW5147 T-cell soluble proteome, FP-Rh, stronger effect = higher value. In a few lines:
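System: endogenous PAFAH2 within BW5147-derived murine T-cell soluble proteome / Input: proteome 1 mg/mL / Buffer or medium: DPBS / Schedule: compound pre-incubation 30 min and probe labelling 30 min, both 37 °C / Measured by: SDS-PAGE separation with in-gel rhodamine fluorescence scanning / Read-out basis: % inhibition from band density relative to DMSO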

Activity calls are given as the source filed them.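 The calls were made as follows: active = inhibition of at least 50% at 0.1 µM compound; inactive = inhibition below 50%.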

Sequence of Platelet-activating factor acetylhydrolase 2, cytoplasmic (Mus musculus) (Q8VDG7 whole entry, looked up): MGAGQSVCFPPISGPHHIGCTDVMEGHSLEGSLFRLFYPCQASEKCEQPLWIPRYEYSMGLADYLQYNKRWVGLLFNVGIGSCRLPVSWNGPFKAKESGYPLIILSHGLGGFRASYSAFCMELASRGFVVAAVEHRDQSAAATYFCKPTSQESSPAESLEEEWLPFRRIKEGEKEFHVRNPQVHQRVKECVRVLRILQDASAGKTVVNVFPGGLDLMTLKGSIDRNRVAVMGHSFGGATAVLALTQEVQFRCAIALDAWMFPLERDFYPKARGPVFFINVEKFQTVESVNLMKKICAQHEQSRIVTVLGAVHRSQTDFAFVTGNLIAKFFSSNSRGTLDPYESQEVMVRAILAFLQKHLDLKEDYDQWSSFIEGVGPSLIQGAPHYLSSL

As a reminder, the inhibition is the share of the control response that was lost under treatment. As for `COc1ccc2cc(-c3cnn(C(=O)N4CCCC4)n3)ccc2c1`, the inhibition (at 0.1 µM) was 100%.

`Cc1cc(N2CCN(C(=O)Oc3ccc(-c4ccccc4)cn3)CC2)c2ccccc2n1`: the inhibition is, setting by setting: (at 0.1 µM) 0% (inactive); (inhibition, at 1 µM) 0%; (inhibition, at 10 µM) 0%.
